Data reported in PubChem BioAssay AID1526 (The Scripps Research Institute Molecular Screening Center, 2009).
This is one part of the list. A number with no mark means an inactive call. Activity calls are given as the source filed them.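 Rule for the calls: active = activation above a set limit derived from the earlier primary screen (cut at about 12% in these data); inactive = the rest.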

Biological target: Mucolipin-3 (Homo sapiens) (UniProt Q8TDD5)
Assay: human TRPML3 channel agonists, confirmation, cell-based, HEK293 TRPML3-YFP, Fluo-8 calcium, triplicate (AID 1526)
Conditions: Fluo-8 calcium fluorescence, at 3 µM, hits give high values, 100% set by carbachol, 0% by DMSO
Summary of the method: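 Dosing: single nominal 3 µM dose per test compound. Material: HEK293 line with stable human TRPML3-YFP. Measured by: Fluo-8 calcium dye fluorescence. Timing: calcium dye loading 1 h at 37 °C, fluorescence read 125 s.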

Mucolipin-3 (Homo sapiens), sequence (Q8TDD5 whole entry, looked up): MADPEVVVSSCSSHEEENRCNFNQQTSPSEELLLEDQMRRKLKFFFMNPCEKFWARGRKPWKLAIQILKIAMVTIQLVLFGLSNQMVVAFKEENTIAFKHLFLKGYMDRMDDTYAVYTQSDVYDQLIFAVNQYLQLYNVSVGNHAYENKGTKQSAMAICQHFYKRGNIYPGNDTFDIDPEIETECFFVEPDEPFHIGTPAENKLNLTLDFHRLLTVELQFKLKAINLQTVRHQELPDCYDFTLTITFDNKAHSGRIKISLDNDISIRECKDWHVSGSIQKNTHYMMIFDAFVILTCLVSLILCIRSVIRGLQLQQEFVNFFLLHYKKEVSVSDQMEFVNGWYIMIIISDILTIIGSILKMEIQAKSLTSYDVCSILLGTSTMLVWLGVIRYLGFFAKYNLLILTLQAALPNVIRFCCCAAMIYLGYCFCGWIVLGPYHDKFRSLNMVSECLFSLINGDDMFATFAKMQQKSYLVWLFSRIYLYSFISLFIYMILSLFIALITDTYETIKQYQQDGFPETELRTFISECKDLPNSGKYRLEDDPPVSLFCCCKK

Row | SMILES | activation
1 | Cc1cccc(C)c1N1CCN(S(=O)(=O)N2CCCCC2)CC1 | 79.3% (active)
2 | COc1ccccc1N(CC(=O)N1CCCCC1)S(=O)(=O)c1ccccc1 | 169% (active)
3 | COc1ccc(Cl)cc1N(CC(=O)N1CCCCC1)S(C)(=O)=O | 71.9% (active)
4 | C=C(C)Cn1c(C)cc(C)c(S(=O)(=O)c2ccccc2C)c1=O | 27.8% (active)
5 | COc1cc(/C=C(\C#N)c2nc3c(s2)CC(C)CC3)ccc1O (stereo not drawn) | 6.5%
6 | CC1CCCC(C)N1C(=O)CN1CCN(c2nc(-c3ccc(F)cc3)cs2)CC1 (stereo not drawn) | 20.4% (active)
7 | CC1(C)CCCC2=C1CC1C(=O)N(c3ccccc3)C(=O)C1C2 (stereo not drawn) | 14.2% (active)
8 | CCN(CC)S(=O)(=O)c1ccc2c3c(cccc13)C(=O)S2 | 10.5%
9 | O=C(CC(O)(C(F)(F)F)C(F)(F)F)Nc1ccc(Cl)c(Cl)c1 | 13.9% (active)
10 | COc1ccc(S(=O)(=O)N2CCCC2)c(C)c1C | 13.6% (active)
11 | COc1ccc(-c2noc(CN(C)S(=O)(=O)c3ccc(C)cc3)n2)cc1 | 111% (active)
12 | CCOc1ccc(S(=O)(=O)N2CCCCCC2)c2ccccc12 | 129% (active)
13 | COc1ccc(N(CCC#N)S(=O)(=O)c2ccc(Cl)cc2)cc1 | 9.45%
14 | c1ccc2c(C[n+]3csc4ccccc43)cccc2c1 | 58% (active)
15 | O=S(=O)(Nc1ccccc1N1CCOCC1)c1ccc(Cl)s1 | 63% (active)
16 | CCN(CC)C(=O)CC1(c2ccccc2OC)CCOC(C(C)C)C1 (stereo not drawn) | 14.7% (active)
17 | CC1=CC(C)(C)N(C(=O)CSc2nnc(-c3ccccc3)o2)c2ccc(C)cc21 | 48.3% (active)
18 | CCOC(=O)C1=C(NC(=S)NC(=O)c2ccccc2)c2ccccc2CC1(C)C | 43.6% (active)
